Screening data (PubChem)
Cl transport mod = KCC2 cotransporter modulators, thallium flux, primary screen, cell-based, HEK293 KCC2, FluoZin-2 fluorescence, MLSMR. Solute carrier family 12 member 5 (Homo sapiens), Q9H2X9. KCC2 cells, thallium flux FluoZin-2 fluorescence. B-score of Tl+ flux slope (higher = more flux/activation; lower = inhibition) at 10 µM. actives 2.2% (n = 190,000). AID 1456, 2008;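 active = thallium flux slope and its plate-corrected score both differing from the plate sample mean at a set confidence after two filtering rounds, in either direction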;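 also: slope of fluorescence scaled to starting intensity during 10 to 20 s after thallium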
Target sequence (Q9H2X9 whole entry, looked up): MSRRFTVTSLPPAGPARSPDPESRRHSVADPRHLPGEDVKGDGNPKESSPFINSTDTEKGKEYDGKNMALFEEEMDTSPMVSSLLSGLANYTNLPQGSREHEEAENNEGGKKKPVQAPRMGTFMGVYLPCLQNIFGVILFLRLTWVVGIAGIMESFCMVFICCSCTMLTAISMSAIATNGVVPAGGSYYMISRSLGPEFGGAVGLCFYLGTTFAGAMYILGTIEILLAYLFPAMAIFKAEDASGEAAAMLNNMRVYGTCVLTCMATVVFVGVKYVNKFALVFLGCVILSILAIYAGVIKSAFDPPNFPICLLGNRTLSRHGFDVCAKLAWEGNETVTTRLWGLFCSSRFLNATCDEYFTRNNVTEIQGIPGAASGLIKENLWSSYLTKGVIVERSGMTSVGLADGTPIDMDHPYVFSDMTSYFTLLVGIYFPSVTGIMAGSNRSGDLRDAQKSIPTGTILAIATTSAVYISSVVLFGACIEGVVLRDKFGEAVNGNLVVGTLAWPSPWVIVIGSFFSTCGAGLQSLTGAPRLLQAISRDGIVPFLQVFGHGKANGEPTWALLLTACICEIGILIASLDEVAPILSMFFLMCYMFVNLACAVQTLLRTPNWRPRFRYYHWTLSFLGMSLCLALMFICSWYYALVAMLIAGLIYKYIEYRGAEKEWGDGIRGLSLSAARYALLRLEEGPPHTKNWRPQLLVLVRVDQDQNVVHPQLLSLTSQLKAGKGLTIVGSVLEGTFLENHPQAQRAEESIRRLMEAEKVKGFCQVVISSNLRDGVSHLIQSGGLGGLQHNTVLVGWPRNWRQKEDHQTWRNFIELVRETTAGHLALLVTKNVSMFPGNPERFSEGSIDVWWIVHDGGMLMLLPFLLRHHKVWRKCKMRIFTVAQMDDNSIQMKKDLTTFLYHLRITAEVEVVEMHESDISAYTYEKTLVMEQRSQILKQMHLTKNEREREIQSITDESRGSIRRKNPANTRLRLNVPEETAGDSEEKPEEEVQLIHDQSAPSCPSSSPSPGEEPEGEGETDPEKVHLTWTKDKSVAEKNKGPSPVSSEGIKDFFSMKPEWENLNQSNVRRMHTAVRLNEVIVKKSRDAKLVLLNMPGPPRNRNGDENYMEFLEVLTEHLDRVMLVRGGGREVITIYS
Yeast lifespan up = compounds extending yeast replicative lifespan, primary screen, S. cerevisiae, OD615 | S. cerevisiae growth with nicotinamide; deaD strain in restrictive glucose medium | inhibition of the nicotinamide effect, % at 10 µM | actives 0.68% (n = 130,000);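 active = inhibition above a set limit, placed 3 SD over the median of all compounds, cut at about 26% in these data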;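 also: 0% = nicotinamide-treated wells and 100% = cells grown without nicotinamide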
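System: Modified budding yeast, DeaD strain | Buffer or medium: Restrictive glucose medium | Also added: 1.5 mM nicotinamide | Doses: 10 µM single point, 0.25% DMSO | Schedule: 48 h compound exposure at 30 °C, humidified | Detection: Absorbance at 615 nm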
WT yeast gro inh = growth inhibition of WT strain, primary screen, mitochondrial fusion inhibitor project, WT and mutant strains, chemical genetic | mitochondrial fusion phenotypic screen | inhibition, % at 10 µM | actives 2.1% (n = 190,000) | AID 1362, 2008; in the data active = inhibition above about 58%; tested in S. cerevisiae
BB579 growth dn = growth inhibitors of yeast BB579 in restrictive medium, primary screen, yeast lifespan-shortening project, S. cerevisiae | actives 0.51% (n = 140,000) | inhibition, % at 10 µM | OD615, 48 h | AID 804, 2007;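 active = inhibition above a set limit, 3 SD over the mean compound inhibition, cut at about 44% in these data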
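Material: Saccharomyces cerevisiae DeaD strain BB579, replicative lifespan model yeast; buffer or medium: CSMM-D restrictive synthetic medium containing dextrose (glucose); compound: 10 µM single dose, DMSO 0.25%; timing: 48 h compound exposure at 30 °C after 4 h preincubation; signal: turbidity as optical density at 615 nm; benchmarks: positive control amphotericin B 10 µg/mL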
RAM network inh = inhibitors of the yeast RAM network, primary screen, dse1pr::URA3 reporter, 5-FOA selection | inhibition, % at 50 µM | S. cerevisiae dse1pr::URA3 reporter, 5-FOA growth OD615, 2 d; analog-sensitive cbk1-as2 kinase mutant strain | actives 1.8% (n = 190,000);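 active = inhibition above a set limit, 3 SD over mean compound inhibition, cut at about 8.4% in these data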;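 also: 0% = DMSO-only wells with no growth and 100% = 10 µM 1-NA-PP1 full growth; inhibition rescues growth on 5-FOA so higher OD means more RAM inhibition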
Starred values were filed as active, the others as inactive; nt = no result shown. An excerpt weighted towards active compounds, which were near 5.5% of everything screened.

SMILES	Cl transport mod	Yeast lifespan up	WT yeast gro inh	BB579 growth dn	RAM network inh
Cc1ccc(O)c(C(=O)c2cnc3c(c2)c(C)nn3-c2ccccc2)c1	0.74	-7	23	-14	5
OC1CN=C2C=CC=CN2C1 (configuration not stated)	0.48	-14	3	-32	2
Cc1sc2ncnc(SCc3ccco3)c2c1C	2.5	-10	1	-19	4
COc1ccc(CC(=O)Nc2c3c(nn2-c2cccc(Cl)c2)CS(=O)(=O)C3)cc1	-0.31	0	1	-37	9.2*
CC(=O)N1c2ccccc2NC2=C(C(=O)CC(C)(C)C2)C1c1cccn1C (configuration not stated)	0.73	nt	2	nt	-2
CCSc1nc2ccc(N3C(=O)C4C5C=CC(C5)C4C3=O)cc2s1 (configuration not stated)	0.33	2	-16	-10	1
CC(C)(c1ccccc1)c1ccc(OCCn2cnc3ccccc3c2=O)cc1	-5.3	3	nt	-33	8.7*
Cc1nc(N/N=C/c2ccccn2)sc1C	-0.98	-3	47	44*	0
O=C(CSCc1ccccc1)N=Nc1c(O)[nH]c2ccccc12	8.6*	-6	10	-7	3
O=c1oc2ccccc2c(Nc2ccc(Cl)cc2)c1[N+](=O)[O-]	-2.3	nt	nt	nt	nt
Cc1ccc(CCSc2ccc(C(C)C)cc2)cn1	-2.3	-5	74*	-26	1
O=C(COC(=O)c1ccccn1)Nc1ncc(C(F)(F)F)cc1Cl	-0.28	-11	-3	-12	0
CCCCNC(=S)N1CCN(c2ccccc2Cl)CC1	-1.9	nt	66*	nt	-1
CCCCC(=O)NNC(=O)c1c(O)c2ccccc2[nH]c1=O	-0.19	nt	nt	nt	nt
CC(C)OC(=O)C(C(=O)C(F)(F)F)c1cc(NS(=O)(=O)c2ccc3ccccc3c2)c2ccccc2c1O (configuration not stated)	-0.42	12	62*	-44	5
Cc1ccccc1OCCCCc1c(C)n[nH]c1C	nt	-14	76*	4	-1
CCCN(Cc1ccccc1)C(=S)Nc1ccc(SC(F)F)cc1	0.7	nt	70*	nt	4
COc1ccc(C)cc1S(=O)(=O)N1c2ccccc2CC1C (configuration not stated)	nt	19	1	-28	1
CCNC(=S)Nc1ccccc1-c1ccccc1	0.21	1	-15	-15	1
O=C(O)c1ccc(S(=O)(=O)Nc2ccc(O)c(Sc3nc4ccccc4s3)c2)cc1	0.18	nt	5	nt	9.8*
CC(=O)NCCn1c(SCc2cc(=O)n3cc(Cl)ccc3n2)nc2ccccc2c1=O	-1.5	-9	-14	-28	11*
O=C(CCCSc1nc2sc3c(c2c(=O)[nH]1)CCC3)NCCCO	nt	-2	6	-23	2
Cc1cc(C)cc(-n2cccc2/C=C2/C(=N)N3C(=NC2=O)SN=C3S(C)(=O)=O)c1	-3.7	nt	10	nt	6
CCOC(=O)c1cc(C(=O)c2cccs2)n2ccc(C(C)=O)cc12	0.61	-8	-8	-40	8.5*
Cc1ccc(S(=O)(=O)Nc2ccccc2-c2ccccc2NS(=O)(=O)c2ccc(C)cc2)cc1	nt	15	62*	-14	4
SMILES	Cl transport mod	Yeast lifespan up	WT yeast gro inh	BB579 growth dn	RAM network inh
COc1cc(C)c(NC(=O)C(=S)NCCc2ccccc2)cc1C	-0.18	nt	5	nt	1
Cc1cc(C)n(CCN(C)c2nc3nonc3nc2NC2CC2)n1	1.1	nt	-12	nt	1
Oc1ccccc1/C=N/n1c2ccccc2c2ccccc21	nt	-19	-14	-14	9.7*
COCCn1c(SCC(=O)Nc2nnc(C)s2)nnc1-c1ccncc1	0.99	-4	2	-6	0
O=C(c1ccccn1)N1N=C2/C(=C/c3ccccc3)CCCC2C1c1ccccc1 (configuration not stated)	-2.4	3	53	-16	2
C=CCn1c(-c2ccc(Cl)cc2)cnc1SC(C)C(=O)NC(N)=O (configuration not stated)	-1.1	nt	9	nt	0
Cc1ccc(NC(=O)Cc2ncc(C(F)(F)F)cc2Cl)cc1Cl	0.007	-18	12	-35	3
COc1ccc(NC(=S)N(CCCN2CCCC2)Cc2cccn2Cc2ccc(Cl)cc2)cc1Cl	0.93	nt	87*	nt	3
CCOC(=O)c1sc(=S)n(C)c1NC(=O)c1ccccc1C	0.34	5	8	0	4
